From ChEMBL document CHEMBL3085739, “Design, synthesis, and biological evaluation of 2-oxo-3,4-dihydropyrimido[4,5-d]pyrimidinyl derivatives as new irreversible epidermal growth factor receptor inhibitors with improved pharmacokinetic properties” (J Med Chem, 2013) come the findings set out here.

As a reminder, the pIC50 is the IC50 on a negative log10 scale, so that one unit is a factor of ten. A high value points to a small IC50. As usually defined, the clearance is the rate of elimination divided by the concentration. High values mean a high capacity for elimination, low ones a low capacity for elimination. The term AUC(0-inf) denotes total exposure, with the tail of the curve extrapolated. Low readings indicate less exposure, high ones more exposure. One may read the Cmax as the maximum level reached in the sampled fluid or tissue.

One data set concerns Mus musculus. Kind of data set: Toxicity in SCID nude mouse xenografted with human NCI-H1975 cells assessed as mortality at 10 to 30 mg/kg, po qd after 14 days. In kind it is organism-based. On the set-up: dose 10-30 mg/kg, route oral. The note with it: in vivo, 336 h. Put shortly: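 SCID mice (six weeks old) implanted subcutaneously in the right flank with H1975 cells (2 × 10⁶/mouse). Once tumours averaged 200−300 mm³, animals were randomized (n = 5 per group) and given vehicle or drug orally once daily for 14 days. Vehicle: 1% DMSO, 5% EtOH, 15% castor oil, 79% H₂O, at 0.1 mL/20 g. Mice were watched for morbidity, and body weight was recorded every other day.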

In data set [1] the test system is NCI-H1975. As to the kind of experiment: Antitumor activity against human NCI-H1975 cells xenografted in SCID nude mouse assessed as tumor growth inhibition at 10 mg/kg, po qd after 14 days. It is filed as functional. The note with it: NCI-H1975, 336 h, read-out: TGI. In outline:
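SCID mice (6 weeks) were given H1975 cells subcutaneously in the right flank at 2 × 10^6 per mouse. At 200−300 mm3, n = 5 per group were randomized to daily oral vehicle or compound at 10 or 30 mg/kg for 14 days. Vehicle: 1% DMSO, 5% EtOH, 15% castor oil, 79% H2O. Tumors (W²·L/2) and body weight were measured every other day; TGI was calculated against vehicle controls.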
(In general: A xenograft is tissue or cells of one species grown in another, often human tumour cells in immunodeficient mice.)

Data set [2] in a line: Antiproliferative activity against human HCC827 cells expressing EGFR E746 to A750 deletion mutant after 72 hrs by MTS assay. It is filed as functional, cell-based. The note with it: HCC827, 72 h. Put shortly: (§1)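 MTS proliferation assay: cells exposed to compound for 72 h at six concentrations (0.1 nM to 10 μM), each concentration run six times. Cell number per line set to give an absorbance of 0.5–1.2 at […]. IC50 from a nonlinear sigmoidal dose–response fit. Values are means of at least three independent experiments.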
For orientation: Tetrazolium assays rely on reduction of a dye to a coloured formazan, in cell work by metabolically active cells.

Data set [3] in a line: Antiproliferative activity against human 95-D cells expressing wild-type EGFR after 72 hrs by MTS assay. In kind it is cell-based. In outline:
as §1

Data set [4] has as its target Proto-oncogene tyrosine-protein kinase receptor Ret (Homo sapiens) (UniProt P07949). As to the kind of experiment: Binding affinity to RET (unknown origin).
The target of data set [5] is Platelet-derived growth factor receptor beta (Homo sapiens) (UniProt P09619). As to the kind of experiment: Binding affinity to PDGFRbeta (unknown origin).
The target in data set [6] is T1, Dual specificity mitogen-activated protein kinase kinase 5 (Homo sapiens) (UniProt Q13163).
T1 sequence (whole entry): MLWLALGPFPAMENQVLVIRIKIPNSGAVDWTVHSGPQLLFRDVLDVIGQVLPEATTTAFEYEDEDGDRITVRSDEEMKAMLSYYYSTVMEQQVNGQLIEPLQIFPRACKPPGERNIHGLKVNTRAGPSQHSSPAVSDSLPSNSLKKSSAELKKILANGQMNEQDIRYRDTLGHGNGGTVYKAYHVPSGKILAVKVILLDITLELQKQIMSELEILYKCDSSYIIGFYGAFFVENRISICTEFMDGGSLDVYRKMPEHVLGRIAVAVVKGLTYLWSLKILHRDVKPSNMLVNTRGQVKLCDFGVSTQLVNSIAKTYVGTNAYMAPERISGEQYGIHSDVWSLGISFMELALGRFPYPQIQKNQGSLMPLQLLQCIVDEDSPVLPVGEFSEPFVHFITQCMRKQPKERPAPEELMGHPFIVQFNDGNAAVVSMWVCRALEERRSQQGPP
As to the kind of experiment: Binding affinity to MEK5 (unknown origin).

The target of data set [7] is Receptor-type tyrosine-protein kinase FLT3 (Homo sapiens) (UniProt P36888). As to the kind of experiment: Binding affinity to FLT3 (unknown origin).
Data set [8] has as its target Tyrosine-protein kinase Blk (Homo sapiens) (UniProt P51451). As to the kind of experiment: Binding affinity to BLK (unknown origin).
The target in data set [9] is Epidermal growth factor receptor (Homo sapiens, UniProt P00533, L858R). As to the kind of experiment: Inhibition of EGFR L858R mutant (unknown origin). In kind it is protein assay.
Data set [10] deals with NCI-H1975. Kind of data set: Effect on GADPH protein level in human NCI-H1975 cells at 3 to 330 nM after 2 hrs by Western blotting analysis. It is filed as functional, cell-based. (A western blot detects proteins with antibodies after separation by electrophoresis.)
The subject of data set [11] is NCI-H1975. As to the kind of experiment: Effect on ERK protein level in human NCI-H1975 cells at 3 to 330 nM after 2 hrs by Western blotting analysis. It is filed as functional, cell-based. In outline:
(§2)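 H1975 cells were grown 24 h, then treated for 2 h with DMSO or 3–330 nM compound. Lysates were sonicated, run on SDS-PAGE, blotted to PVDF, blocked in 5% BSA/TBST, and probed for phospho/total EGFR (pY1068), Akt and Erk1/2 (pT202/pY204) with peroxidase secondary antibodies. Blots are representative of three experiments.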

For data set [12], the system named is NCI-H1975. Kind of data set: Effect on AKT protein level in human NCI-H1975 cells at 3 to 330 nM after 2 hrs by Western blotting analysis. In kind it is functional, cell-based. Put shortly: as §2
Data set [13] concerns NCI-H1975. Kind of data set: Effect on EGFR protein level in human NCI-H1975 cells at 3 to 330 nM after 2 hrs by Western blotting analysis. In kind it is functional, cell-based. Put shortly: as §2
Data set [14] is described as follows: Clearance in Sprague-Dawley rat at 5 mg/kg, iv by LC/MS analysis. It is filed as ADME, organism-based. On the set-up: dose 5 mg/kg, route intravenous. The note with it: in vivo. Put shortly:
(§3)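 Male Sprague-Dawley rats (180−220 g), n = 4 per route, single iv dose 5 mg/kg or oral gavage 25 mg/kg. Vehicle was 2% DMSO, 4% EtOH, 4% castor oil, 90% H2O. Orbital sinus blood was taken from 2 min to 72 h into heparinized tubes. Plasma levels were measured by LC/MS with propranolol internal standard and analysed by pharmacokinetic modelling.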

A short description of data set [15]: AUC (0 to infinity) in Sprague-Dawley rat at 25 mg/kg, po by LC/MS analysis. In kind it is ADME, organism-based. Also on record: dose 25 mg/kg, route oral, time infinity. The note with it: plasma. In outline: as §3
Data set [16] is described as follows: Cmax in Sprague-Dawley rat at 25 mg/kg, po by LC/MS analysis. It is filed as ADME, organism-based. Also on record: dose 25 mg/kg, route oral. The note with it: in vivo. In outline: as §3
Data set [17] can be described thus: Cmax in Sprague-Dawley rat at 5 mg/kg, iv by LC/MS analysis. Also on record: dose 5 mg/kg, route intravenous. It is filed as ADME, organism-based. The note with it: in vivo. In outline:
as §3

Data set [18] has as its system NCI-H1975. Kind of data set: Antiproliferative activity against human NCI-H1975 cells expressing EGFR L858R/T790M double mutant after 72 hrs by MTS assay. It is filed as functional, cell-based. The note with it: NCI-H1975, 72 h.
The test system of data set [19] is Epidermal growth factor receptor (Homo sapiens), P00533 [L858R,T790M]. The note with it: NCI-H1975, 110 nM.

SMILES strings stand for the structures. pIC50: −log10 of the molar value. Active and inactive are the calls of the source. The calls are words filed in the database; no cut-off is given here.

Chain of Tyrosine-protein kinase Blk (Homo sapiens) (P51451 2-505 limits assumed): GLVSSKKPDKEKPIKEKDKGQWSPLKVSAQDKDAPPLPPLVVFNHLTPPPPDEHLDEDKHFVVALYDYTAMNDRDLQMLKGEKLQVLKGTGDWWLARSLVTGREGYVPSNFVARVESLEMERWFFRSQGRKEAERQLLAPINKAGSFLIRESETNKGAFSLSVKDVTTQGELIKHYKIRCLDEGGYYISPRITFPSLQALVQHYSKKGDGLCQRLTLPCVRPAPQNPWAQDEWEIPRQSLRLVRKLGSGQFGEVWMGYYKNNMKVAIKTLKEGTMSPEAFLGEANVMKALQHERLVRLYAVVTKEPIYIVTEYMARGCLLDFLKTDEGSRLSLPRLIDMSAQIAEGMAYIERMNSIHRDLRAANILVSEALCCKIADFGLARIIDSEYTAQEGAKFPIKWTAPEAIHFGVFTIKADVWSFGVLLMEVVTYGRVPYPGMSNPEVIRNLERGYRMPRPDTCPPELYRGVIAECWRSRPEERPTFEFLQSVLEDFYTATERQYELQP
Chain of Proto-oncogene tyrosine-protein kinase receptor Ret (Homo sapiens) (P07949 whole entry): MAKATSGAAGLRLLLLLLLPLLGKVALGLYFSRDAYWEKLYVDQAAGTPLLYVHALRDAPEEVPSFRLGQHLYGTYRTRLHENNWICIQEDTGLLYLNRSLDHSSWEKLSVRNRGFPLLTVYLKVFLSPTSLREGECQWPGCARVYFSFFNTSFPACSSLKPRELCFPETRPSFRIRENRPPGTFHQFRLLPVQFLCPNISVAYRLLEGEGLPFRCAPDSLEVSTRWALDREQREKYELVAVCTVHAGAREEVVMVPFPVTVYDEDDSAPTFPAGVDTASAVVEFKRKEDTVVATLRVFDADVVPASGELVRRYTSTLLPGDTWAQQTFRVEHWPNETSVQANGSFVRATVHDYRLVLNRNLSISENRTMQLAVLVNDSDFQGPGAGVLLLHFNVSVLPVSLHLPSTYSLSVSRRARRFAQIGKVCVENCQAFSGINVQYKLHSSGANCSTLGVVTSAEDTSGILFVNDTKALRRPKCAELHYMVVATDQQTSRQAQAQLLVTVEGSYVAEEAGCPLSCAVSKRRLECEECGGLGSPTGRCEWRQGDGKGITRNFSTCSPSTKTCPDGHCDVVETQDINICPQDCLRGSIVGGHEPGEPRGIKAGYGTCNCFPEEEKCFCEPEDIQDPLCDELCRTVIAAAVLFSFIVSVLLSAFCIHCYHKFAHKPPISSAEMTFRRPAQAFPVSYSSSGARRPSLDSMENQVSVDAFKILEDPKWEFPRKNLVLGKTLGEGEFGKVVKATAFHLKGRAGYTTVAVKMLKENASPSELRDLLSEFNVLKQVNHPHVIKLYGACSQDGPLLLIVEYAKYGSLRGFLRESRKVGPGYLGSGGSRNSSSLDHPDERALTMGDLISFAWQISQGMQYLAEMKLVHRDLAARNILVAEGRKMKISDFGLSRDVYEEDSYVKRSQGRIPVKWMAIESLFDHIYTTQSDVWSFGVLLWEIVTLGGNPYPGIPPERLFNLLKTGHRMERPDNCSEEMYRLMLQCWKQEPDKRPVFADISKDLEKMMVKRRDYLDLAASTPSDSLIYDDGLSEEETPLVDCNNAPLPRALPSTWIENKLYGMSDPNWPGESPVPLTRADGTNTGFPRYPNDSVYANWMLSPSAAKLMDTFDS
Chain of Epidermal growth factor receptor (P00533 25-1210 L858R limits assumed): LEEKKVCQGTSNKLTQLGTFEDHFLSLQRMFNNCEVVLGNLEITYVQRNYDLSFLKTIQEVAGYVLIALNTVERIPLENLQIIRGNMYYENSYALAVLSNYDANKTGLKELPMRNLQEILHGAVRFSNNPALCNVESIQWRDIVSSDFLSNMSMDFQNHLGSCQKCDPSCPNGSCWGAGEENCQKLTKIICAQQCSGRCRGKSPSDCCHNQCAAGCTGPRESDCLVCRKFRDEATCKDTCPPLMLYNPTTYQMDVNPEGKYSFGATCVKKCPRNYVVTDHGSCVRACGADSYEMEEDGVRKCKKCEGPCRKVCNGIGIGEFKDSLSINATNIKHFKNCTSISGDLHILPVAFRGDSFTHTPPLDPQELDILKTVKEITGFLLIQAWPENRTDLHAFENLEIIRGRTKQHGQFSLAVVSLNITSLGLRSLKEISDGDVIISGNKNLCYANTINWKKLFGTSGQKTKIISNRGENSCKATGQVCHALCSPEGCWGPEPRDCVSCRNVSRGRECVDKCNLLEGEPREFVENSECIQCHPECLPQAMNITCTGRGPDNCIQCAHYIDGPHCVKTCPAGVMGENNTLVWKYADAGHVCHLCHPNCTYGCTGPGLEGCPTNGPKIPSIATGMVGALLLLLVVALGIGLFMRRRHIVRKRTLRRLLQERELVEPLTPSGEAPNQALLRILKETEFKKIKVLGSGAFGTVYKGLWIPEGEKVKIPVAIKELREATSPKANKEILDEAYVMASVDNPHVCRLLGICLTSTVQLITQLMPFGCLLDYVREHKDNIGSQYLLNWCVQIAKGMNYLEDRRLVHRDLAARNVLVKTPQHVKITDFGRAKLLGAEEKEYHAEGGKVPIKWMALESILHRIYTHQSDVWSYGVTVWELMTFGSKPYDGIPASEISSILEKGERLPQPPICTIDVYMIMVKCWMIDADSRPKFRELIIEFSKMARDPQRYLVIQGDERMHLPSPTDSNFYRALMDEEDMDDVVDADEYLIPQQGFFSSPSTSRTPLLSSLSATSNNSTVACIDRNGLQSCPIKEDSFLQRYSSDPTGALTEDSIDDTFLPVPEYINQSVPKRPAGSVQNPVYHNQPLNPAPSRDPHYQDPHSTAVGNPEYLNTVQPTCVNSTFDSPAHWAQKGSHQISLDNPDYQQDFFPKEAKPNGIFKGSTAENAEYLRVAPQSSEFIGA
Chain of Platelet-derived growth factor receptor beta (Homo sapiens) (P09619 whole entry): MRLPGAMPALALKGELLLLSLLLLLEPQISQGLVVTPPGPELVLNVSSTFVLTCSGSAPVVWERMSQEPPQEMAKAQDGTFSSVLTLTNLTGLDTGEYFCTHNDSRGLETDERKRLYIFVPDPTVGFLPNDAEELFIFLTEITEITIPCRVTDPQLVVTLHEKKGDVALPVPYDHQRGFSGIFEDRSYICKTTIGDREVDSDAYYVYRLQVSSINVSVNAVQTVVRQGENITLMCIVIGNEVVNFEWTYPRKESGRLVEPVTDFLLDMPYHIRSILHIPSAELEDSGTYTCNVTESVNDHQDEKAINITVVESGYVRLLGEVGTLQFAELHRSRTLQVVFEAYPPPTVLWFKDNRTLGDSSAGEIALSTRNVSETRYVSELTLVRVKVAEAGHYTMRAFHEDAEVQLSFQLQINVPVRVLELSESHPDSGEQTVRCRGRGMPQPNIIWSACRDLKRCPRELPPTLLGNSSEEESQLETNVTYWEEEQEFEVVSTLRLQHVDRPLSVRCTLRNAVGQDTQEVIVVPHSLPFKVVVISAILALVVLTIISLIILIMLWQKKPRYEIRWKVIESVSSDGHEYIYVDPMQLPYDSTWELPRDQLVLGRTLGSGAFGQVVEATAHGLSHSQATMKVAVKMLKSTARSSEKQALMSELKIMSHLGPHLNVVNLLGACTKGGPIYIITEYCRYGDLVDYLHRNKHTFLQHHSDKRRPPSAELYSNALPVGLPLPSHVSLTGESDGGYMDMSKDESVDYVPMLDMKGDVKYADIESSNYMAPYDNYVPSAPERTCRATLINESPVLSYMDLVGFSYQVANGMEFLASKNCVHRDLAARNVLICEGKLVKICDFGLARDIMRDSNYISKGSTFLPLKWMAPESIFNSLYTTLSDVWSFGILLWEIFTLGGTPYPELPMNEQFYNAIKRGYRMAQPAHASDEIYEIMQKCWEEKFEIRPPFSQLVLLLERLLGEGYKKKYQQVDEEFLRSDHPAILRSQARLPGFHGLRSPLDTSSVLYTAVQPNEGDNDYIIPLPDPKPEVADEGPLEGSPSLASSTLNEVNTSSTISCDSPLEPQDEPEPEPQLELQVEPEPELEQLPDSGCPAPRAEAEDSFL
Chain of Receptor-type tyrosine-protein kinase FLT3 (Homo sapiens) (P36888 whole entry): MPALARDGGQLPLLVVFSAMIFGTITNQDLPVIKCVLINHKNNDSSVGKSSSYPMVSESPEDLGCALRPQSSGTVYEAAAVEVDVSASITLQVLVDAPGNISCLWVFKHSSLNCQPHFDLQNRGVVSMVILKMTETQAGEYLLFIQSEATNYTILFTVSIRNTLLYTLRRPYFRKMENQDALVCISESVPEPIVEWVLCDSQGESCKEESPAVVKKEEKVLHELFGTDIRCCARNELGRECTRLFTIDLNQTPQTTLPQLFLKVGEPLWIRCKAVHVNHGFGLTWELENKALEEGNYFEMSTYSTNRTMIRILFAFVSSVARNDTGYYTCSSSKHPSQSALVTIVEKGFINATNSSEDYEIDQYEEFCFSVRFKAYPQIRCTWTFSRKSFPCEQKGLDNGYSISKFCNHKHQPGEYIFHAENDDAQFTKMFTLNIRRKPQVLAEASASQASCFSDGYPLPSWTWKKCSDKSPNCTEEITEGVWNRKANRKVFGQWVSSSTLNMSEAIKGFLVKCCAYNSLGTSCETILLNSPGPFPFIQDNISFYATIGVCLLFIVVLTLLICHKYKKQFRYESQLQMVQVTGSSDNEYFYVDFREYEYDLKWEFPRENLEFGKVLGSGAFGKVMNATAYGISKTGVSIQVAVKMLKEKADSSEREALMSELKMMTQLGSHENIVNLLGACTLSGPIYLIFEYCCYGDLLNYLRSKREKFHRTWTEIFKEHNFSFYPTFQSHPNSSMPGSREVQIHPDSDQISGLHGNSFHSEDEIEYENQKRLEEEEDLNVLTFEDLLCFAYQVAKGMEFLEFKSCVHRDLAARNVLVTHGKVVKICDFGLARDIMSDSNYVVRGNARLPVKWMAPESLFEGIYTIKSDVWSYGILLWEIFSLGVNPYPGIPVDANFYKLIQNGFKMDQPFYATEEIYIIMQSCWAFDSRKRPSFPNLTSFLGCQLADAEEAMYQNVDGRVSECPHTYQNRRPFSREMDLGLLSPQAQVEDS

For the compound `C=CC(=O)N1CC[C@H](N2C(=O)N(c3ccccc3)Cc3cnc(Nc4ccc(N5CCN(C)CC5)c(C)c4)nc32)C1`, the Activity entry in the data set on Mus musculus is listed as “Non-toxic”. In the data set with NCI-H1975 [1], the inhibition in vivo at 10 mg/kg turned out to be 35.4%. In addition, the pIC50 in data set [2] was 8.30; in data set [3], 5.40; in data set [9], 8.52; in the data set on NCI-H1975 [18], 7.33. The result in data set [4], in data set [5], in data set [6], in [7] and in [8] was Active. Further, the result in the data set on NCI-H1975 [10], in the data set with NCI-H1975 [11], with NCI-H1975 [12] and with NCI-H1975 [13] was inactive. For the same compound, the clearance in data set [14] is 51.7 mL/min/kg. In addition, the AUC(0-inf) in data set [15] is 2490 ng·h/mL. The Cmax in data set [16] was 1040 ng/mL; in data set [17] it was 3980 ng/mL. For the same compound, in [19], the inhibition result was “Active”.
